# B1: IMP-19 (Aeromonas caviae), A8QUY6 (protein)
# chain: MKKLFVLCVCFLCSITAAGAALPDLKIEKLEEGVYVHTSFEEVNGWGVVSKHGLVVLVNTDAYLIDTPFTATDTEKLVNWFVERGYKIKGTISSHFHSDSTGGIEWLNSQSIPTYASELTNELLKKDGKVQAKNSFSGVSYWLVKNKIEVFYPGPGHTQDNVVVWLPEKKILFGGCFVKPDGLGNLGDANLEAWPKSAKILMSKYVKAKLVVSSHSEIGDASLLKRTWEQAVKGLNESKKPSQPSN
# Legend:
# [1] = substrate: CC(=O)OCC1=C(C(=O)O)N2C(=O)[C@@H](NC(=O)Cc3cccs3)[C@H]2SC1; assay: (§1) Ratio of Kcat to Km of Aeromonas caviae A324R metallo-beta-lactamase IMP-19 expressed in Escherichia coli DH5alpha by computerized microacidimetric method
# Method in brief: (§2)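 IMP-19 purified from sonicated recombinant E. coli DH5alpha(pIP19). Purification: SP Sepharose in 50 mM MES-NaOH pH 6.0 with 0–500 mM NaCl gradient, then 5 mM ZnCl2 and Superose 12 in 20 mM MES-NaOH–100 mM NaCl pH 6.0; purity >97% by SDS-PAGE. Km and kcat measured three times by computerized microacidimetry; variation coefficients at most 10%.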
# [2] = substrate: CC(C)(O/N=C(\C(=O)N[C@@H]1C(=O)N2C(C(=O)[O-])=C(C[n+]3ccccc3)CS[C@H]12)c1csc(N)n1)C(=O)O; assay: as §1; method in brief: as §2
# [3] = substrate: CC1(C)S[C@@H]2[C@H](NC(=O)Cc3ccccc3)C(=O)N2[C@H]1C(=O)O; assay: as §1; method in brief: as §2
# [4] = substrate: CC1(C)S[C@@H]2[C@H](NC(=O)[C@H](C(=O)O)c3ccsc3)C(=O)N2[C@H]1C(=O)O; assay: as §1; method in brief: as §2
# [5] = substrate: CC1(C)S[C@@H]2[C@H](NC(=O)[C@H](N)c3ccc(O)cc3)C(=O)N2[C@H]1C(=O)O; assay: as §1; method in brief: as §2
# [6] = substrate: CCN1CCN(C(=O)N[C@@H](C(=O)N[C@@H]2C(=O)N3[C@@H]2SC(C)(C)[C@@H]3C(=O)O)c2ccccc2)C(=O)C1=O; assay: as §1; method in brief: as §2
# [7] = substrate: CO/N=C(\C(=O)N[C@@H]1C(=O)N2C(C(=O)O)=C(COC(C)=O)CS[C@H]12)c1csc(N)n1; assay: as §1; method in brief: as §2
# [8] = substrate: CO/N=C(\C(=O)N[C@@H]1C(=O)N2C(C(=O)O)=C(COC(N)=O)CS[C@H]12)c1ccco1; assay: as §1; method in brief: as §2
# [9] = substrate: CO/N=C(\C(=O)N[C@@H]1C(=O)N2C(C(=O)[O-])=C(C[n+]3cccc4c3CCC4)CS[C@H]12)c1csc(N)n1; assay: as §1; method in brief: as §2
# [10] = substrate: CO[C@@]1(NC(=O)Cc2cccs2)C(=O)N2C(C(=O)O)=C(COC(N)=O)CS[C@@H]21; assay: as §1; method in brief: as §2
# [11] = substrate: C[C@@H](O)[C@H]1C(=O)N2C(C(=O)O)=C(SCCNC=N)C[C@H]12; assay: as §1; method in brief: as §2
# [12] = substrate: C[C@@H](O)[C@H]1C(=O)N2C(C(=O)O)=C(S[C@@H]3CN[C@H](C(=O)N(C)C)C3)[C@H](C)[C@H]12; assay: as §1; method in brief: as §2
# [13] = substrate: CC(=O)OCC1=C(C(=O)O)N2C(=O)[C@@H](NC(=O)Cc3cccs3)[C@H]2SC1; assay: (§3) Activity of Aeromonas caviae A324R metallo-beta-lactamase IMP-19 expressed in Escherichia coli DH5alpha by computerized microacidimetric method; method in brief: as §2
# [14] = substrate: CC(C)(O/N=C(\C(=O)N[C@@H]1C(=O)N2C(C(=O)[O-])=C(C[n+]3ccccc3)CS[C@H]12)c1csc(N)n1)C(=O)O; assay: as §3; method in brief: as §2
# [15] = substrate: CC1(C)S[C@@H]2[C@H](NC(=O)Cc3ccccc3)C(=O)N2[C@H]1C(=O)O; assay: as §3; method in brief: as §2
# [16] = substrate: CC1(C)S[C@@H]2[C@H](NC(=O)[C@H](C(=O)O)c3ccsc3)C(=O)N2[C@H]1C(=O)O; assay: as §3; method in brief: as §2
# [17] = substrate: CC1(C)S[C@@H]2[C@H](NC(=O)[C@H](N)c3ccc(O)cc3)C(=O)N2[C@H]1C(=O)O; assay: as §3; method in brief: as §2
# [18] = substrate: CCN1CCN(C(=O)N[C@@H](C(=O)N[C@@H]2C(=O)N3[C@@H]2SC(C)(C)[C@@H]3C(=O)O)c2ccccc2)C(=O)C1=O; assay: as §3; method in brief: as §2
# [19] = substrate: CO/N=C(\C(=O)N[C@@H]1C(=O)N2C(C(=O)O)=C(COC(C)=O)CS[C@H]12)c1csc(N)n1; assay: as §3; method in brief: as §2
# [20] = substrate: CO/N=C(\C(=O)N[C@@H]1C(=O)N2C(C(=O)O)=C(COC(N)=O)CS[C@H]12)c1ccco1; assay: as §3; method in brief: as §2
# [21] = substrate: CO/N=C(\C(=O)N[C@@H]1C(=O)N2C(C(=O)[O-])=C(C[n+]3cccc4c3CCC4)CS[C@H]12)c1csc(N)n1; assay: as §3; method in brief: as §2
# [22] = substrate: CO[C@@]1(NC(=O)Cc2cccs2)C(=O)N2C(C(=O)O)=C(COC(N)=O)CS[C@@H]21; assay: as §3; method in brief: as §2
# [23] = substrate: C[C@@H](O)[C@H]1C(=O)N2C(C(=O)O)=C(SCCNC=N)C[C@H]12; assay: as §3; method in brief: as §2
# [24] = substrate: C[C@@H](O)[C@H]1C(=O)N2C(C(=O)O)=C(S[C@@H]3CN[C@H](C(=O)N(C)C)C3)[C@H](C)[C@H]12; assay: as §3; method in brief: as §2
# [25] = substrate: C[C@H]1[C@H](NC(=O)/C(=N\OC(C)(C)C(=O)O)c2csc(N)n2)C(=O)N1S(=O)(=O)O; assay: as §3; method in brief: as §2
protein,measurement,setting,value
B1,kcat/Km,[1],0.14
same,kcat/Km,[2],0.32
same,kcat/Km,[3],4.91
same,kcat/Km,[4],4.88
same,kcat/Km,[5],2.2
same,kcat/Km,[6],0.28
same,kcat/Km,[7],0.33
same,kcat/Km,[8],0.17
same,kcat/Km,[9],0.3
same,kcat/Km,[10],0.29
same,kcat/Km,[11],0.26
same,kcat/Km,[12],0.14
same,Km,[13],76 µM
same,kcat,[13],11 s⁻¹
same,Km,[14],20 µM
same,kcat,[14],6.4 s⁻¹
same,Km,[15],206 µM
same,kcat,[15],1010 s⁻¹
same,Km,[16],140 µM
same,kcat,[16],683 s⁻¹
same,Km,[17],207 µM
same,kcat,[17],456 s⁻¹
same,Km,[18],148 µM
same,kcat,[18],41.2 s⁻¹
same,Km,[19],61 µM
same,kcat,[19],20.1 s⁻¹
same,Km,[20],95 µM
same,kcat,[20],16.4 s⁻¹
same,Km,[21],48 µM
same,kcat,[21],14.3 s⁻¹
same,Km,[22],33 µM
same,kcat,[22],9.7 s⁻¹
same,Km,[23],100 µM
same,kcat,[23],26.5 s⁻¹
same,Km,[24],7 µM
same,kcat,[24],1 s⁻¹
same,kcat,[25],< 0.1 s⁻¹

# Source: ChEMBL document CHEMBL1137670, “First occurrence of an IMP metallo-beta-lactamase in Aeromonas caviae: IMP-19 in an isolate from France” (2007)
